Assays:
Plasmodium berghei [1] = assay: Antiplasmodial activity against Plasmodium berghei infected in Swiss Webster mouse assessed as mouse survival at 33 mg/kg, po dosed once daily for 4 consecutive days beginning 1 hr after initial infection and measured on day 4 post infection by Giemsa staining method; format: functional
How it was run: (§1)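 Female Swiss Webster mice (about 20 g) were infected ip with 6 × 10^6 P. berghei-infected erythrocytes from a donor mouse. They were dosed by oral gavage once daily for 4 days, starting 1 h post-infection, in PEG 300/propylene glycol/water (55/25/20 by weight). Parasitemia was read daily on Giemsa smears from day 4, and mice were euthanized above 50% parasitemia. Percent survival was tracked to 21 days.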

Plasmodium berghei [2] = assay: Antiplasmodial activity against Plasmodium berghei infected in Swiss Webster mouse assessed as mouse survival at 33 mg/kg, po dosed once daily for 4 consecutive days beginning 1 hr after initial infection and measured on day 5 post infection by Giemsa staining method; format: functional; how it was run: as §1
Plasmodium berghei [3] = assay: Antiplasmodial activity against Plasmodium berghei infected in Swiss Webster mouse assessed as mouse survival at 33 mg/kg, po dosed once daily for 4 consecutive days beginning 1 hr after initial infection and measured on day 6 post infection by Giemsa staining method; format: functional; how it was run: as §1
Plasmodium berghei [4] = assay: Antiplasmodial activity against Plasmodium berghei infected in Swiss Webster mouse assessed as mouse survival at 33 mg/kg, po dosed once daily for 4 consecutive days beginning 1 hr after initial infection and measured on day 7 post infection by Giemsa staining method; format: functional; how it was run: as §1
Plasmodium berghei [5] = assay: Antiplasmodial activity against Plasmodium berghei infected in Swiss Webster mouse assessed as mouse survival at 33 mg/kg, po dosed once daily for 4 consecutive days beginning 1 hr after initial infection and measured on day 8 post infection by Giemsa staining method; format: functional; how it was run: as §1
Plasmodium berghei [6] = assay: Antiplasmodial activity against Plasmodium berghei infected in Swiss Webster mouse assessed as mouse survival at 33 mg/kg, po dosed once daily for 4 consecutive days beginning 1 hr after initial infection and measured on day 9 post infection by Giemsa staining method; format: functional; how it was run: as §1
Plasmodium berghei [7] = assay: Antiplasmodial activity against Plasmodium berghei infected in Swiss Webster mouse assessed as mouse survival at 33 mg/kg, po dosed once daily for 4 consecutive days beginning 1 hr after initial infection and measured on day 10 post infection by Giemsa staining method; format: functional; how it was run: as §1
Plasmodium berghei [8] = assay: Antiplasmodial activity against Plasmodium berghei infected in Swiss Webster mouse assessed as mouse survival at 11 mg/kg, po dosed once daily for 4 consecutive days beginning 1 hr after initial infection and measured on day 4 post infection by Giemsa staining method; format: functional
How it was run: (§2)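 Female Swiss Webster mice (about 20 g) infected ip with 6 × 10^6 P. berghei-infected erythrocytes. Oral gavage once daily for 4 days, starting 1 h after infection. Vehicle PEG300/propylene glycol/water (55/25/20 by weight). Giemsa-smear parasitemia counted daily from day 4. Mice euthanised above 50% parasitemia. Survival followed to day 21, 5 mice per dose, chloroquine 30 mg/kg as reference.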

Plasmodium berghei [9] = assay: Antiplasmodial activity against Plasmodium berghei infected in Swiss Webster mouse assessed as […] dosed orally once daily for 4 consecutive days beginning 1 hr after initial infection and measured on day 4 after onset of treatment by Giemsa staining method; format: functional; conditions: po
How it was run: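 In the P. berghei model, female Swiss Webster mice were infected ip with 6 × 10^6 infected erythrocytes. They were gavaged once daily for 4 days from 1 h post-infection, in PEG 300/propylene glycol/water (55/25/20 by weight), with 5 mice per dose. Parasitemia was counted on Giemsa smears. ED90 is the dose reducing parasitemia 90% versus vehicle controls 4 days after therapy began, fitted by nonlinear regression.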

Plasmodium berghei [10] = assay: Antiplasmodial activity against Plasmodium berghei infected in Swiss Webster mouse assessed as mouse survival at 11 mg/kg, po dosed once daily for 4 consecutive days beginning 1 hr after initial infection and measured on day 8 post infection by Giemsa staining method; format: functional; how it was run: as §2
Plasmodium berghei [11] = assay: Antiplasmodial activity against Plasmodium berghei infected in Swiss Webster mouse assessed as mouse survival at 3 mg/kg, po dosed once daily for 4 consecutive days beginning 1 hr after initial infection and measured on day 6 post infection by Giemsa staining method; format: functional; how it was run: as §2
Plasmodium berghei [12] = assay: Antiplasmodial activity against Plasmodium berghei infected in Swiss Webster mouse assessed as mouse survival at 3 mg/kg, po dosed once daily for 4 consecutive days beginning 1 hr after initial infection and measured on day 7 post infection by Giemsa staining method; format: functional; how it was run: as §2
Plasmodium berghei [13] = assay: Antiplasmodial activity against Plasmodium berghei infected in Swiss Webster mouse assessed as mouse survival at 3 mg/kg, po dosed once daily for 4 consecutive days beginning 1 hr after initial infection and measured on day 8 post infection by Giemsa staining method; format: functional; how it was run: as §2
Plasmodium berghei [14] = assay: Antiplasmodial activity against Plasmodium berghei infected in Swiss Webster mouse assessed as mouse survival at 3 mg/kg, po dosed once daily for 4 consecutive days beginning 1 hr after initial infection and measured on day 9 post infection by Giemsa staining method; format: functional; how it was run: as §2
Plasmodium berghei [15] = assay: Antiplasmodial activity against Plasmodium berghei infected in Swiss Webster mouse assessed as mouse survival at 1 mg/kg, po dosed once daily for 4 consecutive days beginning 1 hr after initial infection and measured on day 4 post infection by Giemsa staining method; format: functional; how it was run: as §2
Plasmodium berghei [16] = assay: Antiplasmodial activity against Plasmodium berghei infected in Swiss Webster mouse assessed as mouse survival at 1 mg/kg, po dosed once daily for 4 consecutive days beginning 1 hr after initial infection and measured on day 6 post infection by Giemsa staining method; format: functional; how it was run: as §2
Plasmodium berghei [17] = assay: Antiplasmodial activity against Plasmodium berghei infected in Swiss Webster mouse assessed as mouse survival at 1 mg/kg, po dosed once daily for 4 consecutive days beginning 1 hr after initial infection and measured on day 7 post infection by Giemsa staining method; format: functional; how it was run: as §2
Plasmodium berghei [18] = assay: Antiplasmodial activity against Plasmodium berghei infected in Swiss Webster mouse assessed as mouse survival at 1 mg/kg, po dosed once daily for 4 consecutive days beginning 1 hr after initial infection and measured on day 9 post infection by Giemsa staining method; format: functional; how it was run: as §2
Plasmodium falciparum = assay: Antimalarial activity against chloroquine-resistant Plasmodium falciparum W2 cultured in human erythrocytes assessed as inhibition of parasite growth incubated for 48 hrs by YOYO-1 staining based flow cytometry; format: functional, organism-based; conditions: W2, 48 h
Plasmodium berghei [19] = assay: Antiplasmodial activity against Plasmodium berghei infected in Swiss Webster mouse assessed as mouse survival at 100 mg/kg, po dosed once daily for 4 consecutive days beginning 1 hr after initial infection and measured on day 5 post infection by Giemsa staining method; format: functional; how it was run: as §2
Plasmodium berghei [20] = assay: Antiplasmodial activity against Plasmodium berghei infected in Swiss Webster mouse assessed as mouse survival at 100 mg/kg, po dosed once daily for 4 consecutive days beginning 1 hr after initial infection and measured on day 6 post infection by Giemsa staining method; format: functional; how it was run: as §2
Plasmodium berghei [21] = assay: Antiplasmodial activity against Plasmodium berghei infected in Swiss Webster mouse assessed as mouse survival at 100 mg/kg, po dosed once daily for 4 consecutive days beginning 1 hr after initial infection and measured on day 7 post infection by Giemsa staining method; format: functional; how it was run: as §2
Plasmodium berghei [22] = assay: Antiplasmodial activity against Plasmodium berghei infected in Swiss Webster mouse assessed as mouse survival at 100 mg/kg, po dosed once daily for 4 consecutive days beginning 1 hr after initial infection and measured on day 8 post infection by Giemsa staining method; format: functional; how it was run: as §2
Plasmodium berghei [23] = assay: Antiplasmodial activity against Plasmodium berghei infected in Swiss Webster mouse assessed as mouse survival at 100 mg/kg, po dosed once daily for 4 consecutive days beginning 1 hr after initial infection and measured on day 9 post infection by Giemsa staining method; format: functional; how it was run: as §2
Plasmodium berghei [24] = assay: Antiplasmodial activity against Plasmodium berghei infected in Swiss Webster mouse assessed as mouse survival at 100 mg/kg, po dosed once daily for 4 consecutive days beginning 1 hr after initial infection and measured on day 10 post infection by Giemsa staining method; format: functional; how it was run: as §2

| SMILES | survival at 33 mg/kg (Plasmodium berghei [1]) [%] | survival at 33 mg/kg (Plasmodium berghei [2]) [%] | survival at 33 mg/kg (Plasmodium berghei [3]) [%] | survival at 33 mg/kg (Plasmodium berghei [4]) [%] | survival at 33 mg/kg (Plasmodium berghei [5]) [%] | survival at 33 mg/kg (Plasmodium berghei [6]) [%] | survival at 11 mg/kg (Plasmodium berghei [8]) [%] | ED90 (Plasmodium berghei [9]) [mg/kg] | survival at 11 mg/kg (Plasmodium berghei [10]) [%] | survival at 3 mg/kg (Plasmodium berghei [11]) [%] | survival at 3 mg/kg (Plasmodium berghei [12]) [%] | survival at 3 mg/kg (Plasmodium berghei [13]) [%] | survival at 3 mg/kg (Plasmodium berghei [14]) [%] | survival at 1 mg/kg (Plasmodium berghei [15]) [%] | survival at 1 mg/kg (Plasmodium berghei [16]) [%] | survival at 1 mg/kg (Plasmodium berghei [17]) [%] | IC50 (Plasmodium falciparum) [nM] | survival at 100 mg/kg (Plasmodium berghei [19]) [%] | survival at 100 mg/kg (Plasmodium berghei [20]) [%] | survival at 100 mg/kg (Plasmodium berghei [21]) [%] | also measured |
| --- | --- | --- | --- | --- | --- | --- | --- | --- | --- | --- | --- | --- | --- | --- | --- | --- | --- | --- | --- | --- | --- |
| COC(=O)c1cnc(Oc2ccc3c(c2)B(O)OC3)cn1 | 100 | 100 | 100 | 100 | 100 | 100 | 100 | 7 | 100 | 100 | 100 | 80 | 40 | 100 | 100 | 100 | 1.4 | 100 | 100 | 100 | survival at 33 mg/kg (Plasmodium berghei [7]): 100%; survival at 1 mg/kg (Plasmodium berghei [18]): 0%; survival at 100 mg/kg (Plasmodium berghei [22]): 100%; survival at 100 mg/kg (Plasmodium berghei [23]): 100%; survival at 100 mg/kg (Plasmodium berghei [24]): 100% |
| O=C(O)c1cnc(Oc2ccc3c(c2)B(O)OC3)cn1 | 100 | 100 | 100 | 100 | 80 | 40 | 100 | 30.3 | 60 | 100 | 60 | 20 | 0 | 100 | 100 | 80 | 150 | 100 | 100 | 100 | survival at 33 mg/kg (Plasmodium berghei [7]): 40%; survival at 1 mg/kg (Plasmodium berghei [18]): 0%; survival at 100 mg/kg (Plasmodium berghei [22]): 100%; survival at 100 mg/kg (Plasmodium berghei [23]): 60%; survival at 100 mg/kg (Plasmodium berghei [24]): 60% |
| NC(=O)c1cnc(Oc2ccc3c(c2)B(O)OC3)cn1 | 100 | 100 | 100 | 100 | 100 | 60 | 100 | 38.7 | 100 | 100 | 80 | 60 | 0 | 100 | 100 | 60 | 210 | 100 | 100 | 100 | survival at 33 mg/kg (Plasmodium berghei [7]): 0%; survival at 1 mg/kg (Plasmodium berghei [18]): 0%; survival at 100 mg/kg (Plasmodium berghei [22]): 100%; survival at 100 mg/kg (Plasmodium berghei [23]): 60%; survival at 100 mg/kg (Plasmodium berghei [24]): 0% |
| O=C(O)c1ccc(Oc2ccc3c(c2)B(O)OC3)cn1 | 100 | 100 | 100 | 100 | 60 | 0 | 100 | 21.1 | 40 | 100 | 60 | 20 | 0 | 100 | 100 | 60 | 170 | 100 | 100 | 100 | survival at 100 mg/kg (Plasmodium berghei [22]): 80%; survival at 100 mg/kg (Plasmodium berghei [23]): 0% |

Source: ChEMBL document CHEMBL3580633, “Benzoxaborole antimalarial agents. Part 4. Discovery of potent 6-(2-(alkoxycarbonyl)pyrazinyl-5-oxy)-1,3-dihydro-1-hydroxy-2,1-benzoxaboroles” (J Med Chem, 2015)
